ChEMBL document CHEMBL4033712, “Synthesis and biological evaluation of new C-12(α/β)-(N-) sulfamoyl-phenylamino-14-deoxy-andrographolide derivatives as potent anti-cancer agents” (Bioorg Med Chem Lett, 2017)

Key:
Type in all cases: functional
NCI-H522 = assay: Growth inhibition of human NCI-H522 cells incubated for 48 hrs by sulforhodamine B assay; settings: NCI-H522, 48 h
Procedure, shortened: (§1)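 NCI-60 five-dose screen at 0.01, 0.1, 1, 10 and 100 µM, 48 h incubation, sulforhodamine B end point. GI50 (50% decrease in net growth), TGI (total growth inhibition) and LC50 (net 50% loss of initial cells) taken from log concentration versus % growth inhibition curves.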

SW-620 = assay: Growth inhibition of human SW620 cells incubated for 48 hrs by sulforhodamine B assay; settings: SW-620, 48 h
Procedure, shortened: (§2)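 NCI 60 human tumour cell line panel, five-dose study at 0.01, 0.1, 1, 10 and 100 µM, 48 h incubation. Sulforhodamine B protein-binding dye end point. GI50 (50% decrease in net cell growth), TGI (total growth inhibition) and LC50 (net 50% loss of initial cells) read from log concentration versus % growth inhibition curves.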

Hs-578T = assay: Growth inhibition of human Hs 578T cells incubated for 48 hrs by sulforhodamine B assay; procedure, shortened: as §1
NCI-H460 = assay: Growth inhibition of human NCI-H460 cells incubated for 48 hrs by sulforhodamine B assay; settings: NCI-H460, 48 h; procedure, shortened: as §1
OVCAR-3 = assay: Growth inhibition of human OVCAR3 cells incubated for 48 hrs by sulforhodamine B assay; settings: OVCAR-3, 48 h; procedure, shortened: as §1
OVCAR-4 = assay: Growth inhibition of human OVCAR4 cells incubated for 48 hrs by sulforhodamine B assay; settings: OVCAR-4, 48 h; procedure, shortened: as §1
LOX IMVI = assay: Growth inhibition of human LOXIMVI cells incubated for 48 hrs by sulforhodamine B assay; procedure, shortened: as §1
BT-549 = assay: Growth inhibition of human BT549 cells incubated for 48 hrs by sulforhodamine B assay; settings: BT-549, 48 h; procedure, shortened: as §1
HT-29 = assay: Growth inhibition of human HT-29 cells incubated for 48 hrs by sulforhodamine B assay; settings: HT-29, 48 h; procedure, shortened: as §1
SK-MEL-2 = assay: Growth inhibition of human SK-MEL-2 cells incubated for 48 hrs by sulforhodamine B assay; settings: SK-MEL-2, 48 h; procedure, shortened: as §2
T47D = assay: Growth inhibition of human T47D cells incubated for 48 hrs by sulforhodamine B assay; procedure, shortened: as §2
OVCAR-8 = assay: Growth inhibition of human OVCAR8 cells incubated for 48 hrs by sulforhodamine B assay; settings: OVCAR-8, 48 h; procedure, shortened: as §1
SR = assay: Growth inhibition of human SR cells incubated for 48 hrs by sulforhodamine B assay; procedure, shortened: as §2
SF-295 = assay: Growth inhibition of human SF295 cells incubated for 48 hrs by sulforhodamine B assay; settings: SF-295, 48 h; procedure, shortened: as §2
ACHN = assay: Growth inhibition of human ACHN cells incubated for 48 hrs by sulforhodamine B assay; procedure, shortened: as §1
MDA-MB-468 = assay: Growth inhibition of human MDA-MB-468 cells incubated for 48 hrs by sulforhodamine B assay; settings: MDA-MB-468, 48 h; procedure, shortened: as §1
UACC-257 = assay: Growth inhibition of human UACC257 cells incubated for 48 hrs by sulforhodamine B assay; settings: UACC-257, 48 h; procedure, shortened: as §2
CCRF-CEM = assay: Growth inhibition of human CCRF-CEM cells incubated for 48 hrs by sulforhodamine B assay; procedure, shortened: as §1
OVCAR-5 = assay: Growth inhibition of human OVCAR5 cells incubated for 48 hrs by sulforhodamine B assay; settings: OVCAR-5, 48 h; procedure, shortened: as §1
PC-3 = assay: Growth inhibition of human PC3 cells incubated for 48 hrs by sulforhodamine B assay; settings: PC-3, 48 h; procedure, shortened: as §1
HOP-92 = assay: Anticancer activity against human HOP92 cells assessed as cell growth at 10 uM after 48 hrs by sulforhodamine B assay relative to control; settings: HOP-92, 48 h, read-out: Activity
Procedure, shortened: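 Single-dose NCI-60 panel screen: compound added at 10 µM and the culture incubated 48 h. The end point was read by protein staining with sulforhodamine B. The value is percent growth of treated cells relative to untreated control cells, reported as a mean graph across the panel.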

A498 = assay: Growth inhibition of human A498 cells incubated for 48 hrs by sulforhodamine B assay; settings: A498, 48 h; procedure, shortened: as §1
U-251 = assay: Growth inhibition of human U251 cells incubated for 48 hrs by sulforhodamine B assay; settings: U-251, 48 h; procedure, shortened: as §2
HL-60(TB) = assay: Growth inhibition of human HL-60(TB) cells incubated for 48 hrs by sulforhodamine B assay; settings: HL-60, 48 h
Procedure, shortened: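 NCI-60 five-dose screen at 0.01, 0.1, 1, 10 and 100 µM for 48 h, sulforhodamine B read-out. GI50 taken from log concentration versus % growth inhibition curves as the concentration giving 50% decrease in net cell growth.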

M14 = assay: Growth inhibition of human M14 cells incubated for 48 hrs by sulforhodamine B assay; settings: M14, 48 h; procedure, shortened: as §1
NCI-H322M = assay: Growth inhibition of human NCI-H322M cells incubated for 48 hrs by sulforhodamine B assay; procedure, shortened: as §1
SNB-19 = assay: Growth inhibition of human SNB19 cells incubated for 48 hrs by sulforhodamine B assay; settings: SNB-19, 48 h; procedure, shortened: as §2
TK-10 = assay: Growth inhibition of human TK10 cells incubated for 48 hrs by sulforhodamine B assay; settings: TK-10, 48 h; procedure, shortened: as §2
[1] = read-out: LC50 (the source's name)

C=C1CC[C@@H]2[C@](C)(COC(C)=O)[C@H](OC(C)=O)CC[C@@]2(C)[C@H]1CC(Nc1ccc(S(=O)(=O)Nc2nccc(C)n2)cc1)C1=CCOC1=O (some centres not stated)
GI50 (NCI-H522): 1.26 µM
TGI (NCI-H522): 3.1 µM
CC50 (NCI-H522; [1]): 7.62 µM
GI50 (SW-620): 1.6 µM
TGI (SW-620): 3.68 µM
CC50 (SW-620; [1]): 8.48 µM
GI50 (Hs-578T): 6.65 µM
LC50 (Hs-578T): > 100 µM
TGI (Hs-578T): 43 µM
GI50 (NCI-H460): 4.88 µM
TGI (NCI-H460): 18.3 µM
CC50 (NCI-H460; [1]): 53.9 µM
GI50 (OVCAR-3): 1.76 µM
TGI (OVCAR-3): 3.36 µM
CC50 (OVCAR-3; [1]): 6.43 µM
GI50 (OVCAR-4): 4.37 µM
LC50 (OVCAR-4): 41.4 µM
TGI (OVCAR-4): 15.8 µM
GI50 (LOX IMVI): 1.53 µM
TGI (LOX IMVI): 3.24 µM
CC50 (LOX IMVI; [1]): 6.89 µM
GI50 (BT-549): 2.3 µM
TGI (BT-549): 5.61 µM
CC50 (BT-549; [1]): 18.7 µM
GI50 (HT-29): 2.02 µM
TGI (HT-29): 4.24 µM
CC50 (HT-29; [1]): 8.93 µM
GI50 (SK-MEL-2): 6.01 µM
TGI (SK-MEL-2): 20 µM
CC50 (SK-MEL-2; [1]): 52.1 µM
GI50 (T47D): 2.77 µM
TGI (T47D): 8.33 µM
CC50 (T47D; [1]): > 100 µM
GI50 (OVCAR-8): 2.61 µM
TGI (OVCAR-8): 8.56 µM
CC50 (OVCAR-8; [1]): 47.6 µM
GI50 (SR): 0.75 µM
TGI (SR): > 100 µM
CC50 (SR; [1]): > 100 µM
GI50 (SF-295): 12.4 µM
TGI (SF-295): 25.6 µM
CC50 (SF-295; [1]): 52.9 µM
GI50 (ACHN): 3.64 µM
TGI (ACHN): 13 µM
CC50 (ACHN; [1]): 38.4 µM
GI50 (MDA-MB-468): 1.99 µM
TGI (MDA-MB-468): 4.3 µM
CC50 (MDA-MB-468; [1]): 9.3 µM
GI50 (UACC-257): 4.8 µM
TGI (UACC-257): 16.4 µM
CC50 (UACC-257; [1]): 42.8 µM
GI50 (CCRF-CEM): 0.0073 µM
TGI (CCRF-CEM): 3.09 µM
CC50 (CCRF-CEM; [1]): > 100 µM
GI50 (OVCAR-5): 3.86 µM
LC50 (concentration causing net 50% loss of initial cells) (OVCAR-5): 42.2 µM
TGI (OVCAR-5): 12.8 µM
GI50 (PC-3): 4.46 µM
TGI (PC-3): 15.7 µM
CC50 (PC-3; [1]): 43.3 µM
growth at 10 µM (HOP-92): 71.6%
GI50 (A498): 14.8 µM
LC50 (concentration giving net 50% loss of initial cells) (A498): 54.4 µM
TGI (A498): 28.4 µM
GI50 (U-251): 3.17 µM
TGI (U-251): 10.7 µM
CC50 (U-251; [1]): 33.3 µM
GI50 (HL-60(TB)): 2.1 µM
TGI (HL-60(TB)): 5.63 µM
CC50 (HL-60(TB); [1]): > 100 µM
GI50 (M14): 2.81 µM
TGI (M14): 10.8 µM
CC50 (M14; [1]): 72.6 µM
GI50 (NCI-H322M): 11.3 µM
TGI (NCI-H322M): 23.9 µM
CC50 (NCI-H322M; [1]): 50.7 µM
GI50 (SNB-19): 6.3 µM
TGI (SNB-19): 20.7 µM
CC50 (SNB-19; [1]): 52.7 µM
GI50 (TK-10): 4.94 µM
TGI (TK-10): 15.8 µM
CC50 (TK-10; [1]): 40.4 µM
